pIC50: −log10 of the molar value.
Experiments:
[1] = biological target: T1, Amine oxidase [flavin-containing] A (Homo sapiens, UniProt P21397); test: Inhibition of recombinant human MAO-A expressed in insect cells assessed as inhibition of oxidation of kynuramine to 4-hydroxyquinoline after 20 mins by fluorescence spectrophotometry; details: for pIC50: read-out: IC50
T1 sequence (P21397 whole entry): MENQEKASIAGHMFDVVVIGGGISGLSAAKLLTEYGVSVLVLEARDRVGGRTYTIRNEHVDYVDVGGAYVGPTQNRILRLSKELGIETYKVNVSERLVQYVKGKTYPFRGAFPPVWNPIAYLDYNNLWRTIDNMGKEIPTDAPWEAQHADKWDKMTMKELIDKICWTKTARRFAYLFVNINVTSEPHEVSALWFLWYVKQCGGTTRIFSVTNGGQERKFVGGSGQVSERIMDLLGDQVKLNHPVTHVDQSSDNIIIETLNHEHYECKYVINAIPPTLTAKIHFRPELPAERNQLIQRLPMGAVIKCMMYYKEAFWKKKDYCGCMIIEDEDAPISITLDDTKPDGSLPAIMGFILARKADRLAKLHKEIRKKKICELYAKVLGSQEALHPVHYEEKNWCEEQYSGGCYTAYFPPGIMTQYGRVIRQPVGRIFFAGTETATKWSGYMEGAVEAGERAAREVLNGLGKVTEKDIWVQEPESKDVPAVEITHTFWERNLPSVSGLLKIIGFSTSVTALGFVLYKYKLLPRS
Procedure, shortened: (§1)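 Enzyme source was insect-cell microsomes carrying recombinant hMAO-A or hMAO-B. Kynuramine substrate was oxidized to 4-hydroxyquinoline in 100 mM potassium phosphate, pH 7.4, made isotonic with 20.2 mM KCl, with 4% DMSO and varied inhibitor concentrations. Product was read by fluorescence (ex 310/em 400 nm) against a linear calibration curve. Controls excluded inhibitor fluorescence or quenching. IC50 came from a one-site competition fit of initial rate versus log[inhibitor]; mean ± SD of triplicates.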

[2] = biological target: T2, Amine oxidase [flavin-containing] B (Homo sapiens, UniProt P27338); test: Inhibition of recombinant human MAO-B expressed in insect cells assessed as inhibition of oxidation of kynuramine to 4-hydroxyquinoline after 20 mins by fluorescence spectrophotometry; details: for pIC50: read-out: IC50; procedure, shortened: as §1
T2 sequence (P27338 whole entry): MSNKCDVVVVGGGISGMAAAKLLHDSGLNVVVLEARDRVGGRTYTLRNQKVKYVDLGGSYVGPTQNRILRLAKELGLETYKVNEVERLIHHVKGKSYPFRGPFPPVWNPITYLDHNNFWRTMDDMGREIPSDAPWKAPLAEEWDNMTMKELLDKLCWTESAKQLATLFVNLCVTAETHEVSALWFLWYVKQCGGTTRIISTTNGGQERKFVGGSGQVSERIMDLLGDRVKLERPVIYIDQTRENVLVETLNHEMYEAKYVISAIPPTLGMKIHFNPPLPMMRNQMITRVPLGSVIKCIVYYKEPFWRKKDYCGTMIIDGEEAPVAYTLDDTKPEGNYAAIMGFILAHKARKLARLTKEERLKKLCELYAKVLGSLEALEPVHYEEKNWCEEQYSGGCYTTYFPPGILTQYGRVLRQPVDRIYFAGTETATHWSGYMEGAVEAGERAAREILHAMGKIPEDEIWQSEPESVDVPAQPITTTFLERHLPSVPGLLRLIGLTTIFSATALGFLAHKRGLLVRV

Homo sapiens = species on record: Homo sapiens; test: Selectivity ratio of IC50 for recombinant human MAO-B expressed in insect cells to IC50 for recombinant human MAO-A expressed in insect cells

| Structure (SMILES) | pIC50 [1] | pIC50 [2] | IC50 [1] | IC50 [2] | Ratio IC50 (Homo sapiens) |
| --- | --- | --- | --- | --- | --- |
| CC1=C(/C=N/N(C)C(N)=S)C(C)(C)CC=C1 | 4.03 | 3.93 | – | – | – |
| CC1=C(/C=N/N=C2\SCC(=O)N2Cc2ccccc2)C(C)(C)CC=C1 | 4.06 | 3.67 | – | – | – |
| CC1=C(C=O)C(C)(C)CC=C1 | – | – | Not Active | Not Active | – |
| CC(/C=C/C=C(\C)C(=O)O[C@@H]1O[C@H](CO[C@@H]2O[C@H](CO)[C@@H](O)[C@H](O)[C@H]2O)[C@@H](O)[C@H](O)[C@H]1O)=C\C=C\C=C(C)\C=C\C=C(/C)C(=O)O[C@@H]1O[C@H](CO[C@@H]2O[C@H](CO)[C@@H](O)[C@H](O)[C@H]2O)[C@@H](O)[C@H](O)[C@H]1O [CROCIN] | 3.77 | 3.89 | – | – | – |
| CC1=C(/C=N/NC(=S)Nc2ccccc2)C(C)(C)CC=C1 | 4.71 | 3.65 | – | – | 11 |
| CC1=C(/C=N/NC(N)=O)C(C)(C)CC=C1 | 3.79 | 3.95 | – | – | – |
| CC1=C(/C=N/Nc2nc(-c3cccc([N+](=O)[O-])c3)cs2)C(C)(C)CC=C1 | 5.00 | 7.00 | – | – | – |
| CC1=C(/C=N/NC(N)=S)C(C)(C)CC=C1 | 4.25 | 4.13 | – | – | – |
| CC1=C(/C=N/N=C2/NC(=O)CS2)C(C)(C)CC=C1 | 3.88 | 3.77 | – | – | – |

From ChEMBL document CHEMBL3297678, “New insights into the biological properties of Crocus sativus L.: chemical modifications, human monoamine oxidases inhibition and molecular modeling studies” (Eur J Med Chem, 2014)
